# Apaf1 inhib – inhibitors of human Apaf-1 apoptosome, primary screen, biochemical, DEVD-Rh110 fluorescence, uHTS. Apoptotic protease-activating factor 1 (Homo sapiens), O14727. reconstituted apoptosome caspase-3 activity. inhibition, % at 20 µM. 0.71% of 330,000 active. AID 489030, 2010; active = inhibition of at least 40% at 20 µM;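 also: plate controls were DMSO wells for no effect and DEVD-CHO caspase inhibitor wells for full effect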
#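 Assay system – apoptosome proteins · Medium – Hepes buffer, pH 7.5 · Also added – cytochrome c with DEVD-Rh110 · Timing – 30 min compound preincubation, 50 min activation, room temperature · Detection – Rh110 fluorescence, excitation 480 nm, emission 540 nm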
# PAD4 FP inh – human PAD4 inhibitors, primary screen, biochemical, fluorescence polarization, 1536-well format. Protein-arginine deiminase type-4 (Homo sapiens), Q9UM07. recombinant PAD4, RCA probe fluorescence polarization. inhibition, % at 6.36 µM. 0.41% of 330,000 active;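 active = percent inhibition above a cutoff equal to the mean of all tested compounds plus 3 SD, cut at about 15% in these data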;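 also: 0% = PAD4 with RCA probe and DMSO and 100% = probe without PAD4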
# PRMT1 inh – PRMT1 methyltransferase inhibitors, primary screen, biochemical, fluorescence polarization; Protein arginine N-methyltransferase 1 (Homo sapiens), Q99873; recombinant PRMT1, activity-based probe fluorescence polarization; inhibition, % at 2.79 µM; 1.3% of 370,000 active; AID 652257, 2013;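 active = inhibition above about 21% made by adding two undisclosed values, limit read from the data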
# GSTO1 counter – inhibitors of recombinant GSTO1, primary screen, counter-screen for RBBP9 inhibitor project, biochemical, fluorescence polarization | AID 1974, 2009 | 1.1% of 300,000 active | activity-based probe fluorescence polarization | inhibition, % at 5.96 µM;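 active = inhibition above the campaign mean inhibition plus 3 SD, cut at about 35% in these data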;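 also: 0% = GSTO1-1 with DMSO and 100% = wells lacking GSTO1-1 enzyme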
# TDP2 inh – human TDP2 enzyme inhibitors, primary screen, biochemical, epi absorbance, recombinant enzyme. Tyrosyl-DNA phosphodiesterase 2 (Homo sapiens), O95551. T5PNP hydrolysis, p-nitrophenol absorbance 415 nm. inhibition, % at 12.8 µM. 0.34% of 370,000 active;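 active = inhibition above the mean of all tested compounds plus 3 SD, set per campaign, cut at about 25% in these data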;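 also: 0% = DMSO with enzyme and 100% = buffer with substrate but no TDP2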
# Target sequence (O95551 whole entry, looked up): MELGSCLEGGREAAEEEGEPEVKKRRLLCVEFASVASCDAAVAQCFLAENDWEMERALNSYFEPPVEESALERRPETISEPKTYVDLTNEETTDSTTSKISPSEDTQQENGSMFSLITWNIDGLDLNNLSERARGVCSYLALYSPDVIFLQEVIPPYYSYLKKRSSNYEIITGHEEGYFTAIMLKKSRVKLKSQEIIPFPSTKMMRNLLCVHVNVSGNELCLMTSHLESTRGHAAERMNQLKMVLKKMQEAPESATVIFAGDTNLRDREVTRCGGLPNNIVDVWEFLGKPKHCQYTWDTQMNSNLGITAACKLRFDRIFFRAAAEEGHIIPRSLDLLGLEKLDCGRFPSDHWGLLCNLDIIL
#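 System – recombinant human TDP2 · Amount – 120 nM TDP2 per well · Buffer or medium – Mg2+-containing Tris-HCl buffer, pH 7.5 · Reagent – T5PNP substrate, 5 mM · Dosing – 12.8 µM single point, 1% DMSO · Incubation – 2 h at 37 °C · Measured by – epi absorbance · Read-out basis – percent inhibition · Benchmarks – high control without enzyme, low control DMSO plus TDP2 · Repeats – singlicate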
# PRMT1 confirm – PRMT1 methyltransferase inhibitors, confirmation, biochemical, fluorescence polarization, triplicate | 42% of 3,300 active | AID 687036, 2013 | recombinant His-PRMT1, activity-based probe fluorescence polarization | inhibition, % at 2.79 µM | shares compounds with PRMT1 inh;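 active = mean inhibition across replicates above the hit cutoff derived for the earlier primary screen, cut at about 22% in these data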
# An asterisk follows results filed as active; x = no result given. An excerpt weighted towards active compounds, which were near 2.6% of everything screened.
SMILES,Apaf1 inhib,PAD4 FP inh,PRMT1 inh,GSTO1 counter,TDP2 inh,PRMT1 confirm
Cc1ccc(-c2cc(C(=O)N(C)CC(=O)Nc3ccccc3Br)c3ccccc3n2)o1,13.7,1.4,30.4*,-11.5,5.1,39.4*
COC(=O)[C@]1(Cc2ccccc2)NC=C(C(=O)c2ccc(F)cc2)[C@@H]1c1ccccc1,x,x,0.8,x,5.0,x
Cc1oc(=O)c(NC(=O)c2ccccc2)cc1C(=O)c1ccccc1,1.8,0.0,55.5*,-0.1,-4.7,11.2
CC1OC(CC(=O)O)CC2=C1C(=O)c1c(O)cccc1C2=O (centres undefined),x,x,94.7*,x,33.8*,46.3*
Cc1ccc(NC(=O)Nc2ccc3c(c2)OCO3)cc1F,6.6,2.6,0.6,10.6,3.8,x
CCCCCNC(=O)C(c1ccc(C#N)cc1)n1c(=O)c(-c2ccco2)nc2ccccc21 (centres undefined),x,x,15.5,x,-3.0,x
CS(=O)(=O)Oc1ccc(Br)c2cccnc12,3.5,4.0,-4.5,-4.3,-5.7,x
COc1cccc(-c2nc(C(=O)NCCCN3CCOCC3)cc3c2[nH]c2ccccc23)c1,13.9,6.4,-3.2,-5.7,6.8,x
COc1ccc(-c2noc(CCC(=O)NC3CCCCCC3)n2)cc1OC,x,x,-2.1,x,-2.1,x
CC(C)n1cc(/C=N/Nc2ccc(C(=O)O)cc2)c2ccccc21,7.6,-7.6,25.6*,4.6,-4.5,3.6
CCN1CCc2c(sc(NC(=O)Nc3ccc(Cl)c(Cl)c3)c2C(N)=O)C1,x,-6.0,44.7*,-10.7,-10.9,5.3
O=C(O)c1cc(=S)nc[nH]1,x,x,38.7*,x,0.8,60.0*
O=[N+]([O-])c1ccc(-c2csc(N/N=C/c3cccnc3)n2)cc1,-15.4,4.7,1.8,1.2,-0.5,x
Cc1ccc(-c2nc3ccccc3nc2Cl)cc1,4.4,-2.7,0.6,4.1,5.9,x
COc1cccc(NC(=O)NC(C)C2CC3CCC2C3)c1 (centres undefined),-8.3,-4.8,3.2,1.5,-3.1,x
Cc1cc(C)nc(Sc2ncnc(N)c2[N+](=O)[O-])n1,-2.9,0.1,46.9*,13.6,-10.9,19.0
CC(C)(C)C1CCC(=NNc2nc3ccccc3[nH]2)CC1 (centres undefined),3.3,-0.9,5.3,1.9,-4.2,x
Oc1ccc(C(=S)N2CCN(c3cccc(Cl)c3)CC2)cc1,-1.0,-2.6,29.4*,-0.7,-11.6,3.1
O=C1/C(=C/c2ccco2)Oc2c1ccc(O)c2CN1CCCCC1,9.6,-0.9,34.6*,31.1,5.6,46.6*
COc1ccccc1/C=N/NC(=O)CSc1cc(C)nc2ccccc12,7.2,2.5,33.2*,-19.9,-3.3,1.2
COc1cccc(Nc2nc3ccccc3n3cnnc23)c1,12.2,2.8,-6.6,-1.4,-2.1,x
CN(C)C(=O)c1ccc(-n2cccn2)nc1,-13.5,-8.2,-1.2,-2.6,7.3,x
Fc1ccc(-c2cc(-c3nnc4sc(Cc5cccs5)nn34)[nH]n2)cc1,x,x,-0.5,x,-3.8,x
CCOc1cc2c3c(c1)C1(Nc4ccccc4S1)C(=O)N3C(C)(C)CC2C (centres undefined),15.4,-7.6,78.2*,9.9,3.0,8.5
O=C(NCc1n[nH]c(=S)n1-c1ccc(Cl)c(Cl)c1)c1ccco1,-3.6,3.1,7.1,-5.0,-8.7,x
CC(C)CC1C(=O)N(Cc2cn(Cc3ccco3)nn2)CCS(=O)(=O)N1Cc1ccc(-c2cccc(N(C)C)c2)cc1 (centres undefined),x,x,3.6,x,-4.2,x
COCCN(C(=S)Nc1c(C)cc(C)cc1C)C(C)c1cccnc1 (centres undefined),2.4,-12.2,74.2*,0.9,8.0,63.2*
O=C(CCc1ccccc1)N[C@H]1[C@H](OC(=O)c2ccc3ccccc3n2)CCC[C@@]12C(=O)N(Cc1ccccc1)c1ccccc12,x,x,0.2,x,-11.2,x
CCN(C(=O)CN1CCN(c2ccc(O)cc2)CC1)c1c(N)n(Cc2ccccc2)c(=O)[nH]c1=O,8.9,1.7,27.5*,22.8,3.4,9.4
